From ChEMBL document CHEMBL2163328, “Inhibition of TNF-α-Induced Inflammation by andrographolide via down-regulation of the PI3K/Akt signaling pathway” (J Nat Prod, 2011) come the findings set out here.

Activity calls are given as the source filed them. The rule behind the calls is not given here.

Data set [1] deals with HUVEC. The experiment in a line: Inhibition of TNFalpha-stimulated human ICAM-1 promoter activity expressed in HUVEC assessed as […] activity at 10 to 25 uM pretreated for 30 mins before TNFalpha challenge measured after 5 hrs by luciferase reporter gene assay. The class given is functional, cell-based. In short, it runs like this: (§1)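 HUVEC transiently transfected by nanofection with human ICAM-1 promoter-luciferase (pIC339) plus pSV-β-galactosidase for 4 h. Pretreated 30 min, then TNF-α 1 ng/mL for 5 h. Luciferase activity measured in lysate supernatants and normalized to β-galactosidase activity for transfection efficiency. Three independent experiments.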

Data set [2] concerns HUVEC. The data set can be described thus: Inhibition of TNFalpha-stimulated ICAM-1 mRNA expression in HUVEC at 10 to 25 uM pretreated for 16 hrs before TNFalpha challenge measured after 6 hrs by RT-PCR analysis. The class given is functional, cell-based. The settings on record: Homo sapiens. In short, it runs like this: (§2)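 HUVEC pretreated 16 h, then TNF-α 1 ng/mL for 6 h. Total RNA isolated with TRIzol; 4 μg reverse-transcribed with M-MLV RT and oligo(dT). ICAM-1 amplified for 32 cycles (94 °C 1 min, 55 °C 1 min, 72 °C 2 min) after 95 °C for 5 min. Normalized to GAPDH; products resolved on 1% agarose and quantified by densitometry.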

The test system of data set [3] is HUVEC. The data set can be described thus: Inhibition of TNFalpha-stimulated DNA binding activity of NFkappaB in HUVEC at 10 to 25 uM pretreated for 16 hrs before TNFalpha challenge measured after 30 mins by EMSA. The settings on record: Homo sapiens. The class given is cell-based. The procedure, abridged:
(§3)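 EMSA: nuclear extracts prepared by hypotonic then hypertonic (400 mM KCl) extraction. 2 μg nuclear protein incubated with biotin-labeled NF-κB probe and poly(dI-dC) at room temperature for 30 min. Complexes separated on 6% TBE-PAGE, transferred to nylon and detected with streptavidin-HRP. Specificity checked with 100-fold excess unlabeled and mutant oligonucleotides.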

The target of data set [4] is RAC-alpha serine/threonine-protein kinase (Homo sapiens) (UniProt P31749). The experiment in a line: Inhibition of activated Akt1 phosphorylation at Ser473 expressed in HUVEC transfected with activated AKT1 assessed as pAKT level at 10 uM after 16 hrs by Western blot analysis (reference value: 272%). On the set-up: scale not given: the % may be the effect or the level left. The class given is cell-based.
RAC-alpha serine/threonine-protein kinase (Homo sapiens), sequence (P31749 whole entry): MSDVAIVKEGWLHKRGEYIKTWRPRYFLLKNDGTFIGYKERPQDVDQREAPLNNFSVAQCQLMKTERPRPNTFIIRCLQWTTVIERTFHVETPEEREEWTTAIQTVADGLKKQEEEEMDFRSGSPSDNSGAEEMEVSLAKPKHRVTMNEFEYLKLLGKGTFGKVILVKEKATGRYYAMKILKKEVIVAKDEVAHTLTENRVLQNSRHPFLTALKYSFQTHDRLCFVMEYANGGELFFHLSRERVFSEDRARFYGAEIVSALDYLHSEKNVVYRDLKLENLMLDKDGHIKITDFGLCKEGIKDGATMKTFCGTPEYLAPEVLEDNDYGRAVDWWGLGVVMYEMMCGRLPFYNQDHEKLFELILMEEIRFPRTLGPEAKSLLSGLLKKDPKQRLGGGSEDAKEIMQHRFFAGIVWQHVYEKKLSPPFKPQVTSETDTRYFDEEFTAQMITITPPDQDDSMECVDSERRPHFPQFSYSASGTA

Data set [5] relates to HUVEC. The experiment in a line: Toxicity in HUVEC assessed as induction of ICAM-1 expression at 5 to 20 uM measured after 6 hrs by Western blot analysis. The class given is cell-based. The settings on record: human.
Data set [6] deals with HUVEC. The experiment in a line: Inhibition of TNFalpha-stimulated cell surface ICAM-1 expression in HUVEC at 5 to 20 uM pretreated for 16 hrs before TNFalpha challenge measured after 6 hrs by flow cytometry. Conditions: Homo sapiens. The class given is functional, cell-based. The procedure, abridged: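 Cell-surface ICAM-1 by flow cytometry. HUVEC pretreated 16 h, then TNF-α 1 ng/mL for 6 h. Cells detached with trypsin and stained with FITC anti-ICAM-1 at 4 °C for 45 min in the dark. Washed three times in cold PBS before analysis. Three independent experiments.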

Data set [7] relates to HUVEC. The experiment in a line: Inhibition of TNFalpha-stimulated NFkappaB activation in HUVEC assessed as reduction of IkappaB degradation at 20 uM pretreated for 16 hrs before TNFalpha challenge measured after 30 mins by […]. The class given is cell-based. The settings on record: Homo sapiens.
Data set [8] deals with HUVEC. The data set can be described thus: Toxicity assessed as induction of HUVEC adhesion to BCECF-AM-labeled human HL60 cells by fluorescence assay. The class given is cell-based. In short, it runs like this: (§4)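 HUVEC grown to 80% confluence, pretreated 16 h, then TNF-α 1 ng/mL for 6 h. Co-incubated with 4 × 10^5 BCECF-AM-labeled HL-60 cells per well, 37 °C, 30 min. Nonadherent cells removed by inverted centrifugation at 100g for 5 min. Bound cells lysed in 1% SDS; fluorescence read at ex 490/em 520 nm and converted to adherent cells/well by standard curve. Three independent experiments.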

The target in data set [9] is RAC-alpha serine/threonine-protein kinase (Homo sapiens) (UniProt P31749). The experiment in a line: Inhibition of TNFalpha-stimulated ICAM-1 expression in HUVEC transfected with activated AKT1 assessed as ICAM1 level at 10 uM incubated for 16 hrs by Western blot (reference value: 249%). The class given is cell-based. On the set-up: scale not given: the % may be the effect or the level left.

The subject of data set [10] is HUVEC. The data set can be described thus: Inhibition of TNFalpha-stimulated ICAM-1 mRNA expression in HUVEC at 20 uM pretreated for 16 hrs before TNFalpha challenge measured after 6 hrs by RT-PCR analysis. The class given is functional, cell-based. Conditions: Homo sapiens. In short, it runs like this:
as §2

Data set [11] is described as follows: Cytotoxicity against TNFalpha-stimulated HUVEC assessed as cell viability at 5 uM pretreated for 16 hrs before TNFalpha challenge measured after 6 hrs by MTT assay (reference value: 103.8 +/- 6.1%). The class given is cell-based. Conditions: human, TNFalpha-stimulated HUVEC cells; read-out: Activity.
For data set [12], the target named is Transcription factor p65 (Homo sapiens) (UniProt Q04206). The data set can be described thus: Inhibition of TNFalpha-stimulated NFkappaB activation in HUVEC assessed as reduction of nuclear p65 level at 20 uM pretreated for 16 hrs before TNFalpha challenge measured after 30 mins by […].
Transcription factor p65 (Homo sapiens), sequence (Q04206 whole entry): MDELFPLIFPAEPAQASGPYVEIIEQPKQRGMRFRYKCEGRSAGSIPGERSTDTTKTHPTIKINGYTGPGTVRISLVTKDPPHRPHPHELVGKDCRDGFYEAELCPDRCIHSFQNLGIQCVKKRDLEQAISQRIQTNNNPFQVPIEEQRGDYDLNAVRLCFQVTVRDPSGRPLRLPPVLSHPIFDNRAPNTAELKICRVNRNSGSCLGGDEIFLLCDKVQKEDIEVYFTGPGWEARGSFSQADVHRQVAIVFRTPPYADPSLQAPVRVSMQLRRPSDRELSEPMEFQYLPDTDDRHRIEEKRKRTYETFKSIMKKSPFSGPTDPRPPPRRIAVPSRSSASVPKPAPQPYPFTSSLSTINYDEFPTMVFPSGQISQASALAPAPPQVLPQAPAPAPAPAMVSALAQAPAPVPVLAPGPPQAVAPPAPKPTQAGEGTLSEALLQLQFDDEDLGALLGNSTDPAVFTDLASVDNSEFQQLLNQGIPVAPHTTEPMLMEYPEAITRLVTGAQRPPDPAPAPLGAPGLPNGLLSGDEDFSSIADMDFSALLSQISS
Data set [13] has as its target RAC-alpha serine/threonine-protein kinase (Homo sapiens) (UniProt P31749). The data set can be described thus: Inhibition of TNFalpha-stimulated AKT1-mediated ICAM-1 expression in HUVEC assessed as ICAM1 level at 10 uM pretreated for 16 hrs before TNFalpha challenge measured after 6 hrs by Western blot analysis (reference value: 345%). The class given is cell-based. On the set-up: scale not given: the % may be the effect or the level left.

Data set [14] relates to HUVEC. The experiment in a line: Induction of NFkappaB activation in HUVEC by EMSA. The class given is cell-based. Conditions: Homo sapiens. In short, it runs like this: as §3
Data set [15] has as its system HUVEC. The data set can be described thus: Inhibition of TNFalpha-stimulated human ICAM-1 promoter activity expressed in HUVEC assessed as […] activity at 20 uM pretreated for 30 mins before TNFalpha challenge measured after 5 hrs by luciferase reporter gene assay. The class given is functional, cell-based. The procedure, abridged: as §1
The nature of data set [16]: Cytotoxicity against TNFalpha-stimulated HUVEC assessed as cell viability at 20 uM pretreated for 16 hrs before TNFalpha challenge measured after 6 hrs by MTT assay (reference value: 103.8 +/- 6.1%). The class given is cell-based. The settings on record: human, TNFalpha-stimulated HUVEC cells; read-out: Activity.
The target in data set [17] is RAC-alpha serine/threonine-protein kinase (Homo sapiens) (UniProt P31749). The experiment in a line: Induction of Akt1 phosphorylation at Ser473 expressed in HUVEC by Western blot analysis. The class given is cell-based.
Data set [18] has as its system HUVEC. The experiment in a line: Inhibition of TNFalpha-stimulated total ICAM-1 expression in HUVEC at 5 to 20 uM pretreated for 16 hrs before TNFalpha challenge measured after 6 hrs by Western blot analysis. The class given is functional, cell-based. The settings on record: Homo sapiens. In short, it runs like this:
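HUVEC pretreated 16 h, then TNF-α 1 ng/mL for 6 h. Lysed in Tris/EDTA/PMSF/aprotinin buffer at pH 7.4; equal protein run on SDS-PAGE and transferred to PVDF. Blocked in 5% milk at 4 °C overnight, probed with anti-ICAM-1 and HRP secondary. ECL detection with densitometric quantitation. Means ± SD, n = 3.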

Data set [19] in a line: Cytotoxicity against TNFalpha-stimulated HUVEC assessed as cell viability at 10 uM pretreated for 16 hrs before TNFalpha challenge measured after 6 hrs by MTT assay (reference value: 103.8 +/- 6.1%). The class given is cell-based. Conditions: human, TNFalpha-stimulated HUVEC cells; read-out: Activity.
For data set [20], the target named is RAC-alpha serine/threonine-protein kinase (Homo sapiens) (UniProt P31749). The experiment in a line: Inhibition of TNFalpha-stimulated Akt1 phosphorylation at Ser473 assessed as pAKT level in HUVEC at 10 uM pretreated for 16 hrs before TNFalpha challenge measured after 6 hrs by Western blot analysis (reference value: 249%). Also on record: scale not given: the % may be the effect or the level left.

For data set [21], the system named is HUVEC. The experiment in a line: Inhibition of TNFalpha-stimulated HUVEC adhesion to BCECF-AM-labeled human HL60 cells at 20 uM pretreated for 16 hrs before TNFalpha challenge measured after 6 hrs by fluorescence assay. The class given is functional. In short, it runs like this:
as §4

In data set [22] the target is RAC-alpha serine/threonine-protein kinase (Homo sapiens) (UniProt P31749). The experiment in a line: Inhibition of TNFalpha-stimulated Akt1 phosphorylation at Ser473 in HUVEC at 20 uM pretreated for 16 hrs before TNFalpha challenge measured after 15 mins by Western blot analysis.
For data set [23], the system named is HUVEC. The data set can be described thus: Inhibition of TNFalpha-stimulated DNA binding activity of NFkappaB in HUVEC at 5 to 20 uM pretreated for 16 hrs before TNFalpha challenge measured after 30 mins by EMSA. Conditions: Homo sapiens. The class given is cell-based. The procedure, abridged:
as §3

Turning to `O=c1cc(N2CCOCC2)oc2c(-c3ccccc3)cccc12`, the inhibition result in the data set with HUVEC [1], with HUVEC [2] and with HUVEC [3] was “Active” each time.
On to `C=C1CC[C@@H]2[C@](C)(CO)[C@H](O)CC[C@@]2(C)[C@@H]1C/C=C1/C(=O)OC[C@H]1O` [ANDROGRAPHOLIDE], for which the Activity in data set [4] was 111%; with HUVEC [5] it was “Non-toxic”; in the data set on HUVEC [8] it was “Non-toxic”; in data set [9], 177%; in data set [13], 36%; in data set [20] it was 127%. For the same compound, the inhibition entry (in the data set with HUVEC [6]; in the data set with HUVEC [7]; in the data set with HUVEC [10]; in data set [12]; in the data set on HUVEC [15]; with HUVEC [18]) was “Active” throughout. The inhibition entry (in data set [22]; in the data set on HUVEC [23]) was “Active” in each case. In addition, the viability at 6 h, 5 µM in data set [11] was determined as 96.4%. The outcome (in the data set with HUVEC [14]; in [17]) was inactive. In addition, the viability at 6 h, 20 µM in [16] was 87.5%. Also, the viability at 6 h, 10 µM in data set [19] turned out to be 94.6%. Further, the inhibition at 20 µM in the data set on HUVEC [21] was 73%.
